For one data set, the target named is T1, Caspase-1 (Homo sapiens, UniProt P29466).
T1 sequence (P29466 whole entry): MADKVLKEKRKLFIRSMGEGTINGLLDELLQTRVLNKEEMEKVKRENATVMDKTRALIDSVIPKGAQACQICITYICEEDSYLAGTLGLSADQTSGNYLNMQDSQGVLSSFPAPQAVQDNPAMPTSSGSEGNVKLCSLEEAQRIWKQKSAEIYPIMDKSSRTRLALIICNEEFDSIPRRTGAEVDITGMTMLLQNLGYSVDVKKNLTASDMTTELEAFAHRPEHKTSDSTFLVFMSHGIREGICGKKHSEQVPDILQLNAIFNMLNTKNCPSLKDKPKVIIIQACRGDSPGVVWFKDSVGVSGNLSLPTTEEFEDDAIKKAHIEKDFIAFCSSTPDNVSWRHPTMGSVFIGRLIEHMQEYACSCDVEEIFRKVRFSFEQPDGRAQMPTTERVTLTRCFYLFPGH
Description: Inhibition of caspase 1 (unknown origin) using YVAD-AFC as substrate by fluorescence analysis. In short, it runs like this: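 Caspase-1 activity is followed as a time course of fluorescence from cleavage of an AFC-labelled peptide substrate (Ex/Em 400/505 nm). Compounds are tested as a 10-dose series with 3-fold serial dilution starting at 100 μM or 10 μM. IC50 is the concentration halving enzyme activity. Curves are fitted only when activity at the top concentration is below 60%.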

The next data set deals with T2, Caspase-1 (Homo sapiens) (UniProt P29466).
T2 sequence (whole entry): T1 sequence (P29466 whole entry)
Description: Inhibition of caspase 1 (unknown origin) assessed as enzyme residual activity using YVAD-AFC as substrate at 100 uM by fluorescence analysis. In short, it runs like this:
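Caspase-1 cleavage of an AFC-labelled peptide substrate is monitored over time by fluorescence (Ex/Em 400/505 nm). Residual enzyme activity is expressed as % with 100 μM compound, relative to an untreated control.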

Data set [1] can be described thus: Cytotoxicity against human U-937 cells assessed as reduction in cell viability at 100 uM after 48 hrs by MTT assay. Type of data set: toxicity, cell-based. As to conditions: read-out: INH. The essentials: (§1)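 Human histiocytic lymphoma U937 cells are grown in RPMI 1640 with 10% FBS, penicillin and streptomycin at 37 °C under 5% CO₂. They are seeded at 10000 cells/well and exposed to compound from 1 nM to 100 μM for 48 h, with matched DMSO-only solvent controls. MTT (0.1 mg) is added for 4 h at 37 °C, cells are lysed, and A595 is read. Viability is given as % of control, as the mean of three independent experiments.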

In another data set the test system is U-937. The experiment in a line: Cytotoxicity against human U-937 cells assessed as reduction in cell viability at 10 to 100 nM after 48 hrs by MTT assay. As to conditions: u-937, 48 h, 0.1 µM, dose 10-100 nM. Type of data set: toxicity, cell-based. In short, it runs like this: as §1
Background: Tetrazolium dyes change colour on reduction, which living cells bring about.

Data set [2] can be described thus: Inhibition of LPS-induced IL-1beta secretion in human U-937 cells preincubated for 4 hrs with LPS followed by compound treatment for overnight by ELISA. The class given is functional, cell-based. In short, it runs like this:
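U937 cells in RPMI 1640 with 10% FBS, differentiated with […] for 24h. Primed with LPS (1 μg/ml) for 4h, then compound added at graded concentrations, 10 μM down to 1 nM, overnight. Supernatants stored at −80 °C, and human IL-1β measured by sandwich ELISA. IC50 from regression of % inhibition against log concentration.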
In general terms: ELISA stands for enzyme-linked immunosorbent assay.

A short description of data set [3]: Inhibition of LPS-induced IL-1beta secretion in human U-937 cells measured after 24 hrs by ELISA. The class given is functional, cell-based. As to conditions: U-937, 24 h. The essentials: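 U937 human histiocytic lymphoma cells, grown in RPMI 1640 with 10% FBS, differentiated into macrophages with […] for 24h. Compound given at graded concentrations, 10 μM down to 1 nM, together with LPS (1 μg/ml) for 24h. Supernatants frozen at −80 °C, then IL-1β measured by sandwich ELISA. IC50 taken from regression of % inhibition against log concentration.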

Regarding `CC(C)CC(NCC(O)CC(=O)O)c1nnnn1CCCC(=O)N1CCc2ccccc2C1` (stereo unspecified), the IC50 against Caspase-1 is 79.4 µM. Moreover, the Activity on Caspase-1 (Homo sapiens) came to 43.7%.

On to `CC(C)CC(c1nnnn1CCCC(=O)N1CCc2ccccc2C1)N(Cc1ccccc1)CC(O)CC(=O)[O-].[Na+]` (stereo unspecified), for which the concentration for half-maximal inhibition (IC50) was determined as 12.1 µM against Caspase-1, 0.85 µM in data set [2] and 0.35 µM in data set [3]. For the same compound, the figures for the Activity at Caspase-1 (Homo sapiens) and in the data set with U-937 were 2.47% and “Non-Toxic”, respectively. For the same compound, the cytotoxicity at 48 h, 100 µM in data set [1] worked out at 50%.

On to `O=C(O)CC(O)CNC(c1cccs1)c1nnnn1CCCC(=O)N1CCc2ccccc2C1` (stereo unspecified), for which, at Caspase-1 (Homo sapiens), the Activity was determined as 77.2%.

As to `CC(C)(C)CC(NCC(O)CC(=O)O)c1nnnn1CCCC(=O)NCc1ccccc1` (stereo unspecified), on Caspase-1 (Homo sapiens), the Activity stood at 59.9%.

In the case of `CC(C)(C)C[C@H](c1nnnn1CCCC(=O)N1CCc2ccccc2C1)N(Cc1ccccc1)CC(O)CC(=O)O` (stereo partly specified), the Activity at Caspase-1 (Homo sapiens) was 4.45%.

With `O=C(O)CC(O)CN[C@@H](c1cccs1)c1nnnn1CCCC(=O)N1CCc2ccccc2C1` (stereo partly specified), the Activity on Caspase-1 (Homo sapiens) stood at 29%.

Consider `O=C(O)C[C@H](O)CN[C@H](c1cccs1)c1nnnn1CCCC(=O)NCc1ccccc1`, for which, on Caspase-1 (Homo sapiens), the Activity is 69.8%.

`CC(C)(C)CC(c1nnnn1CCCC(=O)N1CCc2ccccc2C1)N(Cc1ccc(F)cc1)CC(O)CC(=O)O` (stereo unspecified) yielded an IC50 on Caspase-1 of 12.7 µM. In addition, on Caspase-1 (Homo sapiens), the Activity came out at 3.9%.

`CC(C)(C)C(NCC(O)CC(=O)O)c1nnnn1CCCC(=O)N1CCc2ccccc2C1` (stereo unspecified): at Caspase-1 (Homo sapiens), the Activity was found to be 61.9%.

`O=C(O)CC(O)CNC(c1ccccc1)c1nnnn1CCCC(=O)N1CCc2ccccc2C1` (stereo unspecified) showed a half-maximal inhibitory concentration (IC50) on Caspase-1 of 94.1 µM. Moreover, the Activity on Caspase-1 (Homo sapiens) came out at 48%.

At Caspase-1, `CC(C)CC(c1nnnn1CCCC(=O)N1CCc2ccccc2C1)N(Cc1ccc(F)cc1)CC(O)CC(=O)O` (stereo unspecified) gave an IC50 of 20.7 µM. The Activity at Caspase-1 (Homo sapiens) was found to be 2.06%.

For the compound `O=C(O)CC(O)CNC(c1nnnn1CCCC(=O)N1CCc2ccccc2C1)C1CC1` (stereo unspecified), the Activity on Caspase-1 (Homo sapiens) turned out to be 90%.

As for `O=C(O)CC(O)CN[C@H](c1ccccc1)c1nnnn1CCCC(=O)N1CCc2ccccc2C1` (stereo partly specified), on Caspase-1 (Homo sapiens), the Activity was 40.5%.

On to `O=C(O)CC(O)CN[C@@H](c1cccs1)c1nnnn1CCCC(=O)NCc1ccccc1` (stereo partly specified), for which the Activity at Caspase-1 (Homo sapiens) worked out at 49.6%.

Regarding `CC(C)(C)C[C@@H](NCC(O)CC(=O)O)c1nnnn1CCCC(=O)N1CCc2ccccc2C1` (stereo partly specified), the Activity on Caspase-1 (Homo sapiens) is 9.71%.

As for `CC(C)(C)CC(NCC(O)CC(=O)[O-])c1nnnn1CCCC(=O)N1CCc2ccccc2C1.[Na+]` (stereo unspecified), the IC50 came to 15.1 µM against Caspase-1 and 50.1 µM in data set [3]. Further, the Activity at Caspase-1 (Homo sapiens) is 8.12%; in the data set on U-937 it was “Non-Toxic”. For the same compound, the cytotoxicity at 48 h, 100 µM in data set [1] was 50%.

Consider `O=C(O)CC(O)CN[C@H](c1cccs1)c1nnnn1CCCC(=O)N1CCc2ccccc2C1` (stereo partly specified), for which, at Caspase-1 (Homo sapiens), the Activity was determined as 37.2%.

For `O=C(O)CC(O)CNC(c1nnnn1CCCC(=O)NCc1ccccc1)C1CC1` (stereo unspecified), the Activity on Caspase-1 (Homo sapiens) came to 77.1%.

Consider `CC(C)C(NCC(O)CC(=O)O)c1nnnn1CCCC(=O)N1CCc2ccccc2C1` (stereo unspecified), for which, at Caspase-1 (Homo sapiens), the Activity was 77.8%.

On to `CC(C)(C)CC(c1nnnn1CCCC(=O)N1CCc2ccccc2C1)N(Cc1ccccc1)CC(O)CC(=O)O` (stereo unspecified), for which the IC50 against Caspase-1 amounted to 10.3 µM. The Activity on Caspase-1 (Homo sapiens) turned out to be 2.91%.

Take `O=C(O)CC(O)CN[C@@H](c1ccccc1)c1nnnn1CCCC(=O)N1CCc2ccccc2C1` (stereo partly specified): the Activity on Caspase-1 (Homo sapiens) came out at 48.6%.

For `O=C(O)C[C@H](O)CN[C@@H](c1ccccc1)c1nnnn1CCCC(=O)NCc1ccccc1`, the Activity on Caspase-1 (Homo sapiens) came out at 62.4%.

With `COc1cc2c(cc1OC)CN(C(=O)CCCn1nnnc1C(NCC(O)CC(=O)O)C(C)(C)C)CC2` (stereo unspecified), the Activity at Caspase-1 (Homo sapiens) is 96.7%.

Consider `COc1cc2c(cc1OC)CN(C(=O)CCCn1nnnc1C(NCC(O)CC(=O)O)C1CC1)CC2` (stereo unspecified), for which the Activity on Caspase-1 (Homo sapiens) worked out at 80.6%.

For the compound `O=C(O)C[C@@H](O)CN[C@H](c1ccccc1)c1nnnn1CCCC(=O)NCc1ccccc1`, the Activity on Caspase-1 (Homo sapiens) was 63.3%.

For `COc1cc2c(cc1OC)CN(C(=O)CCCn1nnnc1C(CC(C)(C)C)NCC(O)CC(=O)O)CC2` (stereo unspecified), the IC50 on Caspase-1 came to 14.6 µM. Also, at Caspase-1 (Homo sapiens), the Activity is 9.49%.

The IC50 is the concentration needed to halve the response being measured.

These data come from ChEMBL document CHEMBL5154657, “Design, synthesis and biological evaluation of 1,5-disubstituted α-amino tetrazole derivatives as non-covalent inflammasome-caspase-1 complex inhibitors with potential application against immune and inflammatory disorders” (Eur J Med Chem, 2022).
